The test system of data set [1] is Trichophyton rubrum. Kind of data set: Antifungal activity against Trichophyton rubrum 252 CSTM assessed as growth inhibition by agar dilution method. The data set is classed as functional. In general terms: Agar dilution tests growth on a series of plates holding different concentrations.
The test system of data set [2] is Nippostrongylus brasiliensis. Briefly: Anthelmintic activity against larvae stage of Nippostrongylus brasiliensis infected in rat assessed as decrease in worm load at 250 mg/kg, po administered on day 8 post infection. The data set is classed as functional, organism-based. On the set-up: dose 250 mg/kg. Put shortly:
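Young male rats (25–30 g, University of Freiburg strain), 3 per compound, infected with 500 infective larvae; single 250 mg/kg oral dose on day 8. Worm loads of treated and control groups compared; 90% deparasitization taken as active. Whitlock–Bliss technique as modified by Steward.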

The subject of data set [3] is Rodentolepis nana. Briefly: Anthelmintic activity against viable ova stage of Hymenolepis nana infected in rat assessed as decrease in intestinal worm load at 250 mg/kg, po measured on day 3. The data set is classed as functional, organism-based. Also on record: dose 250 mg/kg. Put shortly: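 Young male rats (25–30 g, University of Freiburg strain) infected with 200 viable ova, then given a single 250 mg/kg oral dose. Worms from each rat's small intestine collected and scored on day 3. A mean score of 0–10% of control taken as active.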

The test system of data set [4] is Nannizzia gypsea. Briefly: Antifungal activity against Microsporum gypseum 153 CSTM assessed as growth inhibition by agar dilution method. The data set is classed as functional.
Data set [5] concerns Escherichia coli. Kind of data set: Antibacterial activity against Escherichia coli 114 assessed as growth inhibition after 24 hrs by dilution tube method. The data set is classed as functional. As to conditions: Escherichia coli, 114, 24 h. Put shortly:
(§1)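 Broth tube dilution in Tryptone Soya Broth, duplicate tubes at each concentration. MIC (μg/ml) was the highest dilution preventing visible growth. Nitrofurantoin run under the same conditions.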

In data set [6] the test system is Staphylococcus aureus. Kind of data set: Antibacterial activity against Staphylococcus aureus ATCC 6538 assessed as growth inhibition after 24 hrs by dilution tube method. As to conditions: ATCC 6538, 24 h. The data set is classed as functional. Put shortly: as §1
In data set [7] the test system is Pseudomonas aeruginosa. Briefly: Antibacterial activity against Pseudomonas aeruginosa ATCC 10145 assessed as growth inhibition after 24 hrs by dilution tube method. The data set is classed as functional. To be noted: ATCC 10145, 24 h. Put shortly:
as §1

Data set [8] concerns Enterococcus faecalis. Briefly: Antibacterial activity against Streptococcus faecalis ATCC 10541 assessed as growth inhibition after 24 hrs by dilution tube method. The data set is classed as functional. As to conditions: ATCC 10541, 24 h. Put shortly:
as §1

Data set [9] in a line: Acute toxicity in ip dosed mouse. As to conditions: in vivo. The format is organism-based. Put shortly:
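Mice dosed intraperitoneally; LD50 determined.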

Data set [10] has as its system Agrobacterium tumefaciens. Kind of data set: Antibacterial activity against Agrobacterium tumefaciens NRRL B-36 assessed as growth inhibition after 24 hrs by dilution tube method. The format is functional. As to conditions: NRRL B-36, 24 h. Put shortly: as §1
Data set [11] concerns Cryptococcus neoformans. Briefly: Antifungal activity against Cryptococcus neoformans 103 assessed as growth inhibition by agar dilution method. The format is functional.
Data set [12] concerns Microsporum canis. Briefly: Antifungal activity against Microsporum canis VM-200 USPHS assessed as growth inhibition by agar dilution method. The format is functional.
For data set [13], the system named is Klebsiella pneumoniae. Kind of data set: Antibacterial activity against Klebsiella pneumoniae ATCC 10031 assessed as growth inhibition after 24 hrs by dilution tube method. The format is functional. As to conditions: ATCC 10031, 24 h. Put shortly: as §1
The subject of data set [14] is Salmonella typhi. Kind of data set: Antibacterial activity against Salmonella typhi 115 assessed as growth inhibition after 24 hrs by dilution tube method. The data set is classed as functional, Salmonella enterica subsp. enterica serovar Typhi. As to conditions: Salmonella enterica, 115, 24 h. Put shortly: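 Dilution tube method in Tryptone Soya Broth; MIC (μg/ml) taken as highest dilution preventing visible growth; duplicates at every concentration; nitrofurantoin reference run under same conditions.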

The test system of data set [15] is Histoplasma capsulatum. Kind of data set: Antifungal activity against Histoplasma capsulatum RNSH Hi-70 1/2 assessed as growth inhibition by agar dilution method. The format is functional.
The test system of data set [16] is Candida albicans. Briefly: Antifungal activity against Candida albicans SKF 2270 assessed as growth inhibition by agar dilution method. The format is functional.
The test system of data set [17] is Mycobacterium tuberculosis. Briefly: Antibacterial activity against Mycobacterium tuberculosis H37Rv assessed as growth inhibition by serial dilution method. The format is functional. Put shortly: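 M. tuberculosis H37Rv maintained on Lowenstein–Jensen medium; tested in Youman's medium by serial dilution.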
The test system of data set [18] is Trichophyton mentagrophytes. Briefly: Antifungal activity against Trichophyton mentagrophytes A-280 USPHS assessed as growth inhibition by agar dilution method. The data set is classed as functional.

For 3 compounds, MIC, Activity and LD50 results are on record in ChEMBL document CHEMBL3244174, “Synthesis and biological activity of some new furan quaternary salts” (J Med Chem, 1977).

Active and inactive are the calls of the source.

Turning to `C[N+](C)(CCCCOc1c(Br)cc(Br)cc1Br)Cc1ccc(Br)o1.[Br-]`, the MIC (in general, the smallest concentration in the dilution series that meets the test's criterion for growth inhibition) in [1] was more than 200 µg/mL; in data set [4], more than 200 µg/mL; in [5] it was more than 200 µg/mL; in data set [6] it was 5 µg/mL; in data set [7] it was 5 µg/mL; in [8], 25 µg/mL. For the same compound, the minimum inhibitory concentration (MIC) in [10] was 50 µg/mL; in data set [11], 25 µg/mL; in data set [12], more than 200 µg/mL; in data set [13], 7.5 µg/mL; in data set [14], 100 µg/mL; in data set [15], 50 µg/mL. Further, the MIC in data set [16] was more than 200 µg/mL; in [17], 50 µg/mL; in [18] it was more than 200 µg/mL. The outcome in data set [2] and in data set [3] was inactive. In addition, in [9], the median lethal dose (LD50) (commonly the dose at which mortality reaches 50%) worked out at 37.5 mg/kg.

For `Cc1cc(OCCCCC[N+](C)(C)Cc2ccc([N+](=O)[O-])o2)c(C(C)C)cc1Cl.[Br-]`, the MIC in data set [1] was 100 µg/mL; in [4] it was 100 µg/mL; in [5], more than 200 µg/mL; in data set [6] it was 10 µg/mL; in data set [7] it was 2.5 µg/mL; in [8] it was 10 µg/mL. The MIC in data set [10] was found to be 25 µg/mL; in [11], 25 µg/mL; in [12], 100 µg/mL; in data set [13], 2.5 µg/mL; in [14], 50 µg/mL; in [15], 100 µg/mL. The results for the MIC in data set [16], in data set [17] and in data set [18] were more than 200 µg/mL, 5 µg/mL and more than 200 µg/mL, respectively. Moreover, the outcome in data set [2] and in data set [3] was inactive. In [9], this compound displayed an LD50 of 50 mg/kg.

Regarding `Cc1cc(OCCCC[N+](C)(C)Cc2ccc([N+](=O)[O-])o2)c(C(C)C)cc1Cl.[Br-]`, the MIC in data set [1] was more than 200 µg/mL; in data set [4], more than 200 µg/mL; in data set [5], more than 200 µg/mL; in data set [6], 7.5 µg/mL; in data set [7] it was 1.5 µg/mL; in data set [8], 25 µg/mL. Besides, the MIC in data set [10] was 25 µg/mL; in [11], 25 µg/mL; in data set [12], more than 200 µg/mL; in data set [13] it was 5 µg/mL; in data set [14], more than 200 µg/mL; in data set [15], more than 200 µg/mL. The values for the minimal inhibitory concentration (MIC) in data set [16], in [17] and in [18] were more than 200 µg/mL, 10 µg/mL and more than 200 µg/mL, respectively. For the same compound, the outcome in data set [2] and in [3] was inactive. In data set [9], this compound had an LD50 of 75 mg/kg.
